Experimental data: ChEMBL document CHEMBL1121384, “Synthesis and psychoanaleptic properties of new compounds structurally related to diphenhydramine” (J Med Chem, 1980)
Counter-ions that a name gives are not always drawn.

What was measured:
[1] = tested on: Mus musculus; assay: Increase of exploratory behavior of mice by administering compound perorally; type: functional
How it was run: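 Male Swiss mice (18-20 g) were dosed orally in 0.5% carboxymethylcellulose and placed singly in photobeam boxes with two crossed beams. Beam breaks were counted over the first 5 min. ED50 is the dose raising counts by 50% over vehicle controls, fitted by least squares from four groups of 10 mice on doses spaced by ratio 2.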

[2] = tested on: Mus musculus; assay: Toxicity administered perorally was measured in mice; type: organism-based; settings: in vivo, po
How it was run: (§1)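 Male Swiss mice (18-20 g) were given compound orally in 0.5% carboxymethylcellulose, in groups of four at 200, 400, 800 and 1600 mg/kg. LD50 was taken from mortality; vehicle controls were included.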

[3] = Ratio of LD50/ED50; type: ADME
[4] = tested on: Mus musculus; assay: Toxicity was measured as Lethal Dose 50 by administering to mice perorally; type: organism-based; settings: in vivo, po; how it was run: as §1
[5] = organism: Cavia porcellus; assay: In vitro antihistaminic activity was determined by histamine induced contraction of guinea pig ileum; type: functional; settings: for Kb: Cavia porcellus, Ileum, read-out: pA2 (converted)
How it was run: (§2)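 Terminal ileum strips from guinea pigs (250-300 g) killed by a blow to the neck were hung in Tyrode solution at 32 °C, gassed with 95% O2/5% CO2.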

[6] = tested on: Canis familiaris; assay: Sympathomimetic action was evaluated from the increase of the femoral arterial blood pressure and of the cardiac uM/kg changes were < 10%; type: functional, Canis lupus familiaris
How it was run: (§3)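 Mongrel dogs of both sexes were given compound intravenously in 0.5% carboxymethylcellulose. Hypertension and tachycardia were recorded. Values are doses in μmol/kg.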

[7] = organism: Cavia porcellus; assay: In vitro anticholinergic activity was determined by acetylcholine induced contraction of guinea pig ileum; type: functional; settings: read-out: pA2 (converted); how it was run: as §2
[8] = Group toxicity is the ratio of the LD50 values of isolated mice to that of grouped mice; type: organism-based; settings: mouse, in vivo; read-out: Group toxicity
How it was run: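 Male Swiss mice (18-20 g) were dosed orally in 0.5% carboxymethylcellulose. Groups of 10 were then either crowded in small boxes (8.5 × 18 × 8.5 cm, four air holes) or kept isolated under usual housing, and mortality was read at 6 h. Ratio = LD50 isolated / LD50 grouped, from six doses spaced by ratio 2, computed by Kärber's method.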

[9] = tested on: Mus musculus; assay: Narcosis antagonism was measured as the dose required to lower by 50% the duration of narcosis in mice after peroral administration; type: functional; settings: po
[10] = organism: Rattus norvegicus; assay: Anorexic activity was measured as the dose required to lower by 50% the consumption of control group in rat; No activity at this dose; type: functional
How it was run: (§4)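 Male Wistar rats (100-120 g) given chocolate milk to drink for 6 h once a week over 6 weeks. In the last 4 weeks, compounds in 0.5% aqueous carboxymethylcellulose were given orally before each session in a Latin square design. ED50 is the dose cutting consumption by 50% vs vehicle controls, fitted by least squares from three groups (24 rats) on doses spaced by ratio 2.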

[11] = tested on: Canis familiaris; assay: Sympathomimetic action was evaluated from the increase of the femoral arterial blood pressure and of the cardiac uM/kg changes were <10%; type: functional, Canis lupus familiaris; how it was run: as §3
[12] = tested on: Canis familiaris; assay: Sympathomimetic action was evaluated from the increase of the cardiac rhythm after intravenous injection in dog; type: functional, Canis lupus familiaris; how it was run: as §3
[13] = tested on: Canis familiaris; assay: Sympathomimetic action was evaluated from the increase of the femoral arterial blood pressure after intravenous injection in dog; type: functional, Canis lupus familiaris; how it was run: as §3
[14] = organism: Rattus norvegicus; assay: Anorexic activity was measured as the dose required to lower by 50% the consumption of control group in rat; type: functional; how it was run: as §4

Row | SMILES | ED50 [1] [mmol/kg] | LD50 [2] [mmol/kg] | selectivity ratio [3] | other results
1 | Cl.N#CCCN1CCN(CCOC(c2ccccc2)c2ccccc2)CC1 | 0.1 | 0.7 | 7 | –
2 | CCOC(=O)CCN1CCN(CCOC(c2ccccc2)c2ccc([N+](=O)[O-])cc2)CC1.Cl (configuration not stated) | 0.5 | – | – | LD50 [4]: 3 M/kg
3 | Cl.NC(=O)CCN1CCN(CCOC(c2ccccc2)c2ccccc2)CC1 | 0.17 | 2.1 | 12 | –
4 | CCOC(=O)CCN1CCN(CCOC(c2ccccc2)c2ccccc2Cl)CC1.Cl (configuration not stated) | 0.5 | 3.2 | – | pA2 [5]: 7.25
5 | CCOC(=O)CCN1CCN(CCOC(c2ccc(F)cc2)c2ccc(F)cc2)CC1.Cl | 0.06 | 1.2 | 20 | Activity [6]: 0; Kb [7]: 0.309 µM; Kb [5]: 0.00724 µM; selectivity ratio [8]: 0.4; ED50 [9]: ~200 µmol/kg
6 | Cl.O=C(O)CCCN1CCN(CCOC(c2ccccc2)c2ccccc2)CC1 | 0.17 | 3.4 | – | –
7 | CCOC(=O)CCN1CCN(CCCOC(c2ccccc2)c2ccccc2)CC1.Cl | 0.1 | 1.8 | 18 | –
8 | O=C(CN1CCN(CCOC(c2ccccc2)c2ccccc2)CC1)N1CCN(Cc2ccc3c(c2)OCO3)CC1.O=C(O)/C=C\C(=O)O.O=C(O)/C=C\C(=O)O | – | 0.7 | 23 | –
9 | O=C(CN1CCN(CCOC(c2ccccc2)c2ccccc2)CC1)N1CCOCC1.O=C(O)/C=C\C(=O)O.O=C(O)/C=C\C(=O)O.O=C(O)/C=C\C(=O)O | 0.15 | 1.2 | 8 | –
10 | O=C(O)/C=C\C(=O)O.O=C(O)/C=C\C(=O)O.O=C(O)CN1CCN(CCOC(c2ccccc2)c2ccc(F)cc2)CC1 (configuration not stated) | 0.1 | 2.8 | 28 | –
11 | O=C(O)/C=C\C(=O)O.O=C(O)/C=C\C(=O)O.O=C(O)CCN1CCN(CCOC2c3ccccc3-c3ccccc32)CC1 | 0.23 | 2.3 | 10 | –
12 | O=C(O)/C=C\C(=O)O.O=C(O)/C=C\C(=O)O.O=C(O)CCN1CCN(CCOC(c2ccccc2)c2ccc(Cl)cc2)CC1 (configuration not stated) | 0.05 | 1.6 | 32 | –
13 | COc1cc(C(OCCN2CCN(CCC(=O)O)CC2)c2ccccc2)cc(OC)c1OC.O=C(O)/C=C\C(=O)O.O=C(O)/C=C\C(=O)O (configuration not stated) | 0.5 | 2.3 | – | –
14 | O=C(O)/C=C\C(=O)O.O=C(O)/C=C\C(=O)O.O=C(O)CCN1CCN(CCOC(c2ccccc2)c2cccc(C(F)(F)F)c2)CC1 (configuration not stated) | 0.3 | 1.8 | 6 | –
15 | O=C(O)/C=C\C(=O)O.O=C(O)/C=C\C(=O)O.O=C(O)CCN1CCN(CCOC(c2ccccc2)c2ccc(F)cc2)CC1 (configuration not stated) | 0.04 | 1.3 | 37 | Activity [6]: 0; Kb [7]: 7.24 µM; Kb [5]: 0.224 µM; selectivity ratio [8]: 1.7; ED50 [10]: > 60 µmol/kg; ED50 [9]: > 650 µmol/kg
16 | COc1ccccc1C(OCCN1CCN(CCC(=O)O)CC1)c1ccccc1.O=C(O)/C=C\C(=O)O.O=C(O)/C=C\C(=O)O (configuration not stated) | 0.5 | 2.2 | – | –
17 | O=C(O)/C=C\C(=O)O.O=C(O)/C=C\C(=O)O.O=C(O)CCCCN1CCN(CCOC(c2ccccc2)c2ccc(F)cc2)CC1 (configuration not stated) | 0.05 | 2.2 | 40 | –
18 | O=C(O)/C=C\C(=O)O.O=C(O)/C=C\C(=O)O.O=C(O)CCCN1CCN(CCOC(c2ccccc2)c2ccc(F)cc2)CC1 (configuration not stated) | 0.06 | 1.9 | 34 | –
19 | CCCC(OCCN1CCN(CCC(=O)O)CC1)c1ccccc1.O=C(O)/C=C\C(=O)O.O=C(O)/C=C\C(=O)O (configuration not stated) | 0.1 | > 2.8 | > 28 | Kb [7]: 1.95 µM; Kb [5]: 3.55 µM
20 | O=C(O)/C=C\C(=O)O.O=C(O)/C=C\C(=O)O.O=C(O)CCN1CCN(CCOC(c2ccc(F)cc2)c2ccc(F)cc2)CC1 | 0.05 | 1.1 | 23 | –
21 | Cc1ccc(C(OCCN2CCN(CCC(=O)O)CC2)c2ccccc2)cc1.O=C(O)/C=C\C(=O)O.O=C(O)/C=C\C(=O)O (configuration not stated) | 0.16 | 2.3 | 14 | –
22 | O=C([O-])CCN1CCN(CCOC(c2ccccc2)c2ccccc2)CC1.[Na+] | 0.21 | 3.6 | 17 | Activity [11]: 0; Kb [7]: 115 µM; Kb [5]: 0.759 µM; selectivity ratio [8]: 0.6; ED50 [9]: > 500 µmol/kg
23 | O=C([O-])CN1CCN(CCOC(c2ccccc2)c2ccccc2)CC1.[Na+] | 0.5 | 4.3 | – | –
24 | O=C(O)CCN1CCN(CCOCc2ccccc2)CC1 | 0.5 | > 5.5 | – | –
25 | CC(N)Cc1ccccc1.O=S(=O)(O)O (racemic) [AMPHETAMINE SULFATE] | – | – | – | Increase [12]: 30%; Increase [13]: 50%; Kb [7]: > 1000 µM; Kb [5]: 13.5 µM; selectivity ratio [8]: 5.3; ED50 [14]: 13 µmol/kg; ED50 [9]: 20 µmol/kg
26 | COc1ccc(CN(CCN(C)C)c2ccccn2)cc1 [PYRILAMINE MALEATE] | – | – | – | Kb [7]: 3.98 µM; Kb [5]: 0.000417 µM
